Results: ChEMBL document CHEMBL1140087, “Synthesis and structure-activity relationship studies of cytotoxic ester and ether anhydrovinblastine derivatives” (J Nat Prod, 2008)

Columns and labels:
[1] = test system: A549; assay: Cytotoxicity against human A549 cells after 72 hrs by SRB assay; assay type: functional, cell-based; conditions: A549, 72 h
Summary of the method: (§1)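 Ditartrate salts tested. ATCC cells seeded at 6000/well, attached overnight, then exposed in triplicate to graded concentrations at 37 °C for 72 h. Fixed with 10% trichloroacetic acid for 60 min at 4 °C, stained with 0.4% w/v SRB in 1% acetic acid for 15 min, dye solubilised in Tris buffer, A515 read. IC50 for 50% growth inhibition by Logit method. Anhydrovinblastine as positive control.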

[2] = test system: HeLa; assay: Cytotoxicity against human HeLa cells after 72 hrs by SRB assay; assay type: functional, cell-based; summary of the method: as §1

Compound | IC50 [1] | IC50 [2]
C=CCOC[C@@]1(O)[C@H](OC(C)=O)[C@]2(CC)C=CCN3CC[C@@]4(c5cc([C@@]6(C(=O)OC)C[C@@H]7C=C(CC)CN(CCc8c6[nH]c6ccccc86)C7)c(OC)cc5N(C)[C@@H]14)[C@@H]32 | 124 nM | 162 nM
CCC1=C[C@@H]2CN(CCc3c([nH]c4ccccc34)[C@@](C(=O)OC)(c3cc4c(cc3OC)N(C)[C@H]3[C@@](O)(COCc5ccc(OC)cc5)[C@H](OC(C)=O)[C@]5(CC)C=CCN6CC[C@]43[C@@H]65)C2)C1 | 702 nM | 409 nM
CCC1=C[C@@H]2CN(CCc3c([nH]c4ccccc34)[C@@](C(=O)OC)(c3cc4c(cc3OC)N(C)[C@H]3[C@@](O)(COC(=O)C5CC5)[C@H](OC(C)=O)[C@]5(CC)C=CCN6CC[C@]43[C@@H]65)C2)C1 | 47.9 nM | 38.1 nM
CCCCOC[C@@]1(O)[C@H](OC(C)=O)[C@]2(CC)C=CCN3CC[C@@]4(c5cc([C@@]6(C(=O)OC)C[C@@H]7C=C(CC)CN(CCc8c6[nH]c6ccccc86)C7)c(OC)cc5N(C)[C@@H]14)[C@@H]32 | 422 nM | 422 nM
CCC1=C[C@@H]2CN(CCc3c([nH]c4ccccc34)[C@@](C(=O)OC)(c3cc4c(cc3OC)N(C)[C@H]3[C@@](O)(COC(=O)Cc5ccccc5)[C@H](OC(C)=O)[C@]5(CC)C=CCN6CC[C@]43[C@@H]65)C2)C1 | 67.4 nM | 272 nM
CCC1=C[C@@H]2CN(CCc3c([nH]c4ccccc34)[C@@](C(=O)OC)(c3cc4c(cc3OC)N(C)[C@H]3[C@@](O)(COC(=O)c5ccc([N+](=O)[O-])cc5)[C@H](OC(C)=O)[C@]5(CC)C=CCN6CC[C@]43[C@@H]65)C2)C1 | 52.3 nM | 169 nM
CCC1=C[C@@H]2CN(CCc3c([nH]c4ccccc34)[C@@](C(=O)OC)(c3cc4c(cc3OC)N(C)[C@H]3[C@@](O)(COC(=O)c5ccc(Cl)cc5)[C@H](OC(C)=O)[C@]5(CC)C=CCN6CC[C@]43[C@@H]65)C2)C1 | 56.7 nM | 102 nM
CCC(=O)OC[C@@]1(O)[C@H](OC(C)=O)[C@]2(CC)C=CCN3CC[C@@]4(c5cc([C@@]6(C(=O)OC)C[C@@H]7C=C(CC)CN(CCc8c6[nH]c6ccccc86)C7)c(OC)cc5N(C)[C@@H]14)[C@@H]32 | 39.1 nM | 62.1 nM
CCC1=C[C@@H]2CN(CCc3c([nH]c4ccccc34)[C@@](C(=O)OC)(c3cc4c(cc3OC)N(C)[C@H]3[C@@](O)(COC(=O)c5ccccc5)[C@H](OC(C)=O)[C@]5(CC)C=CCN6CC[C@]43[C@@H]65)C2)C1 | 25.4 nM | 35.6 nM
CCC1=C[C@@H]2CN(CCc3c([nH]c4ccccc34)[C@@](C(=O)OC)(c3cc4c(cc3OC)N(C)[C@H]3[C@@](O)(COC(C)=O)[C@H](OC(C)=O)[C@]5(CC)C=CCN6CC[C@]43[C@@H]65)C2)C1 | 38.2 nM | 35.3 nM
CCC1=C[C@@H]2CN(CCc3c([nH]c4ccccc34)[C@@](C(=O)OC)(c3cc4c(cc3OC)N(C)[C@H]3[C@@](O)(COC(=O)c5ccccc5Cl)[C@H](OC(C)=O)[C@]5(CC)C=CCN6CC[C@]43[C@@H]65)C2)C1 | 40.5 nM | 147 nM
CCC1=C[C@@H]2CN(CCc3c([nH]c4ccccc34)[C@@](C(=O)OC)(c3cc4c(cc3OC)N(C)[C@H]3[C@@](O)(COC(=O)C(C)C)[C@H](OC(C)=O)[C@]5(CC)C=CCN6CC[C@]43[C@@H]65)C2)C1 | 59.9 nM | 87.5 nM
CCC1=C[C@@H]2CN(CCc3c([nH]c4ccccc34)[C@@](C(=O)OC)(c3cc4c(cc3OC)N(C)[C@H]3[C@@](O)(COC(=O)C(C)(C)C)[C@H](OC(C)=O)[C@]5(CC)C=CCN6CC[C@]43[C@@H]65)C2)C1 | 181 nM | 96 nM
CCC1=C[C@@H]2CN(CCc3c([nH]c4ccccc34)[C@@](C(=O)OC)(c3cc4c(cc3OC)N(C)[C@H]3[C@@](O)(COC(=O)CC(C)C)[C@H](OC(C)=O)[C@]5(CC)C=CCN6CC[C@]43[C@@H]65)C2)C1 | 70.3 nM | 175 nM
CCCOC[C@@]1(O)[C@H](OC(C)=O)[C@]2(CC)C=CCN3CC[C@@]4(c5cc([C@@]6(C(=O)OC)C[C@@H]7C=C(CC)CN(CCc8c6[nH]c6ccccc86)C7)c(OC)cc5N(C)[C@@H]14)[C@@H]32 | 401 nM | 398 nM
CCC1=C[C@@H]2CN(CCc3c([nH]c4ccccc34)[C@@](C(=O)OC)(c3cc4c(cc3OC)N(C)[C@H]3[C@@](O)(COC(=O)c5ccc(OC)cc5)[C@H](OC(C)=O)[C@]5(CC)C=CCN6CC[C@]43[C@@H]65)C2)C1 | 29.7 nM | 151 nM
CCOC[C@@]1(O)[C@H](OC(C)=O)[C@]2(CC)C=CCN3CC[C@@]4(c5cc([C@@]6(C(=O)OC)C[C@@H]7C=C(CC)CN(CCc8c6[nH]c6ccccc86)C7)c(OC)cc5N(C)[C@@H]14)[C@@H]32 | 98 nM | 220 nM
CCC1=C[C@@H]2CN(CCc3c([nH]c4ccccc34)[C@@](C(=O)OC)(c3cc4c(cc3OC)N(C)[C@H]3[C@@](O)(COC(=O)c5ccccc5OC)[C@H](OC(C)=O)[C@]5(CC)C=CCN6CC[C@]43[C@@H]65)C2)C1 | 14.2 nM | 154 nM
